# Active and inactive are the calls of the source. The calls are words filed in the database; no cut-off is given here.
# Key:
# [1] = target: T1, Aurora kinase B (Homo sapiens, UniProt Q96GD4); assay: Inhibition of Aurora kinase B-mediated histone H3 Ser10 phosphorylation in human HCT116 cells after 2 hrs by sandwich ELISA; type: cell-based, HCT-116
# Procedure, shortened: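 HCT-116 cells seeded 4 × 10⁴/well, 4-6 h at 37 °C, then arrested overnight (16-18 h) with nocodazole at 66 ng/mL final. Treated 2 h with nine-point 3-fold dilutions in DMSO; lysed with phosphatase inhibitor, phospho-H3 (Ser10) sandwich ELISA read at 450 nm. IC50 = 50% inhibition of phosphorylation; duplicate runs averaged.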
# [2] = target: T2, Aurora kinase A (Homo sapiens, UniProt O14965); assay: Binding affinity to Aurora kinase A catalytic domain by competition binding assay
# T2 sequence (O14965 whole entry): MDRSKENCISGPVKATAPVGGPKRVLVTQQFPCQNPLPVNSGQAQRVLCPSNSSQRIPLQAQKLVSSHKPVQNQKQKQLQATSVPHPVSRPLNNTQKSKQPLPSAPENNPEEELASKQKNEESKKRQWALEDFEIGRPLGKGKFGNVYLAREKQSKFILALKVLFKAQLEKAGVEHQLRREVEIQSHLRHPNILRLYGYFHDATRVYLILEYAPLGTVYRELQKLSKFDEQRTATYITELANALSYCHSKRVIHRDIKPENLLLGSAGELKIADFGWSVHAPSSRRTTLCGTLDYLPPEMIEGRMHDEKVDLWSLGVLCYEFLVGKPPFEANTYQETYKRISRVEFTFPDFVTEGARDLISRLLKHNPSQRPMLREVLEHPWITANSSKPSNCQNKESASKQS
# [3] = tested on: HCT-116; assay: Antiproliferative activity against human HCT116 cells after 72 hrs by BrdU-based ELISA; type: functional, cell-based; settings: HCT-116, 72 h
# Procedure, shortened: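 HCT-116 cells in McCoy's 5A with 10% FBS and pen/strep, seeded 800 cells/well, left overnight at 37 °C, 5% CO2. Nine-point 3-fold serial dilutions in DMSO added for 72 h; BrdU colorimetric ELISA read at 450 and 690 nm. IC50 is the concentration halving proliferation; duplicate runs averaged.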
# [4] = target: T1, Aurora kinase B; assay: Binding affinity to Aurora kinase B catalytic domain by competition binding assay
# [5] = Clearance in Sprague-Dawley rat at 1 mg/kg, iv administered using PEG400/water as vehicle; type: ADME, organism-based; design: dose 1 mg/kg, route intravenous; settings: in vivo
# Procedure, shortened: (§1)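 SD rats fasted overnight, given 1 mg/kg iv in PEG400/water (3:1, v/v); three per arm. Blood into K3 EDTA at 5, 15, 30 min, 1, 2, 4, 6, 24 h, spun at 4 °C; plasma extracted with six volumes acetonitrile plus internal standard and quantified by LC-MS/MS (C8 column, formic acid/ACN gradient).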
# [6] = AUC (0 to infinity) in Nu/Nu rat at 10 mg/kg, iv administered using TPPW as vehicle; type: ADME, organism-based; design: time infinity, dose 10 mg/kg, route intravenous; settings: plasma
# Procedure, shortened: (§2)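 Plasma from K3 EDTA blood at 5, 15, 30 min, 1, 2, 4, 6, 24 h; acetonitrile extraction with internal standard, LC-MS/MS on C8 column, 5-95% ACN gradient with 0.05% formic acid.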
# [7] = AUC (0 to infinity) in Sprague-Dawley rat at 1 mg/kg, iv administered using PEG400/water as vehicle; type: ADME, organism-based; design: time infinity, dose 1 mg/kg, route intravenous; settings: plasma; procedure, shortened: as §1
# [8] = Volume of distribution in Nu/Nu rat at 3 mg/kg, iv administered using TPPW as vehicle; type: ADME, organism-based; design: dose 3 mg/kg, route intravenous; settings: in vivo; procedure, shortened: as §2
# [9] = Half life in Nu/Nu rat at 10 mg/kg, iv administered using TPPW as vehicle; type: ADME, organism-based; design: dose 10 mg/kg, route intravenous; settings: in vivo; procedure, shortened: as §2
# [10] = Clearance in athymic Nu/Nu rat at 3 mg/kg, iv administered using TPPW as vehicle; type: ADME, organism-based; design: dose 3 mg/kg, route intravenous; settings: in vivo; procedure, shortened: as §2
# [11] = Half life in Sprague-Dawley rat at 1 mg/kg, iv administered using PEG400/water as vehicle; type: ADME, organism-based; design: dose 1 mg/kg, route intravenous; settings: in vivo; procedure, shortened: as §1
# [12] = Half life in Nu/Nu rat at 30 mg/kg, iv administered using TPPW as vehicle; type: ADME, organism-based; design: dose 30 mg/kg, route intravenous; settings: in vivo; procedure, shortened: as §2
# [13] = tested on: HCT-116; assay: Antitumor activity against human HCT116 cells xenografted in athymic nude rat assessed as tumor growth inhibition at 10 mg/kg, iv administered every other day from day 10 post tumor-injection for 3 weeks relative to vehicle treated control; type: functional; settings: read-out: TGI
# Procedure, shortened: (§3)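 Subcutaneous flank HCT-116 xenografts in nude rats; at Day 1 groups of 10 with mean tumor 301-306 mm³. Tail-vein iv in TPPW (2% Tween-80, 5% propylene glycol, 10% PG-400, 83% water) at 10 mL/kg, weight-adjusted: days 1,3,5,8,10,12,15,17,19 or days 1-4, 8-11, 15-18. Irinotecan control 100 mg/kg ip weekly ×3.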
# [14] = tested on: Rattus norvegicus; assay: Toxicity in athymic nude rat bearing human HCT116 cells assessed as adverse effects at 5 to 10 mg/kg, iv administered QD for 4 days per week followed by 3 days off per week for 3 weeks; type: organism-based, HCT-116; design: dose 5-10 mg/kg, route intravenous; settings: in vivo; procedure, shortened: as §3
# [15] = AUC (0 to infinity) in Nu/Nu rat at 30 mg/kg, iv administered using TPPW as vehicle; type: ADME, organism-based; design: time infinity, dose 30 mg/kg, route intravenous; settings: plasma; procedure, shortened: as §2
# [16] = Clearance in athymic Nu/Nu rat at 10 mg/kg, iv administered using TPPW as vehicle; type: ADME, organism-based; design: dose 10 mg/kg, route intravenous; settings: in vivo; procedure, shortened: as §2
# [17] = target: T3, Aurora kinase C (Homo sapiens, UniProt Q9UQB9); assay: Binding affinity to Aurora kinase C
# T3 sequence (Q9UQB9 whole entry): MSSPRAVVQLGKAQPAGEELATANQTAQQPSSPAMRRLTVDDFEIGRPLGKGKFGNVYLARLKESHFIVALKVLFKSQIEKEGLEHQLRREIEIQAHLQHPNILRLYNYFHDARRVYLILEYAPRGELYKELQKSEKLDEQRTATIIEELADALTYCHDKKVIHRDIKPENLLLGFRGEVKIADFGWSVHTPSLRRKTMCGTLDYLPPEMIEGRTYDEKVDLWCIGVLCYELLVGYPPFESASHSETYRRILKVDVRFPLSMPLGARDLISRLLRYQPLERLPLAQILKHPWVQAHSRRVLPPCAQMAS
# [18] = tested on: HCT-116; assay: Antitumor activity against human HCT116 cells xenografted in athymic nude rat assessed as tumor stasis at 10 to 20 mg/kg, iv administered every other day from day 10 post tumor-injection for 3 weeks measured upto 40 days; type: functional, organism-based
# Procedure, shortened: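 HCT-116 flank xenografts in nude rats, groups of 10 at mean 301-306 mm³; iv tail-vein dosing in TPPW at 10 mL/kg on days 1,3,5,8,10,12,15,17,19; tumors followed after dosing stopped, study ending day 42 or day 60.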
# [19] = Clearance in athymic Nu/Nu rat at 30 mg/kg, iv administered using TPPW as vehicle; type: ADME, organism-based; design: dose 30 mg/kg, route intravenous; settings: in vivo; procedure, shortened: as §2
# [20] = tested on: Rattus norvegicus; assay: Toxicity in athymic nude rat bearing human HCT116 cells assessed body weight loss up to 20 mg/kg, iv administered every other day from day 10 post tumor-injection for 3 weeks; type: organism-based, HCT-116; design: dose 20 mg/kg, route intravenous; settings: in vivo, 504 h; procedure, shortened: as §3
# [21] = AUC (0 to infinity) in Nu/Nu rat at 3 mg/kg, iv administered using TPPW as vehicle; type: ADME, organism-based; design: time infinity, dose 3 mg/kg, route intravenous; settings: plasma; procedure, shortened: as §2
# [22] = Volume of distribution in Nu/Nu rat at 30 mg/kg, iv administered using TPPW as vehicle; type: ADME, organism-based; design: dose 30 mg/kg, route intravenous; settings: in vivo; procedure, shortened: as §2
# [23] = tested on: HCT-116; assay: Antitumor activity against human HCT116 cells xenografted in athymic nude rat assessed as tumor growth inhibition at 5 mg/kg, iv administered QD for 4 days per week followed by 3 days off per week for 3 weeks; type: functional, organism-based; design: dose 5 mg/kg; procedure, shortened: as §3
# [24] = tested on: HCT-116; assay: Antitumor activity against human HCT116 cells xenografted in athymic nude rat assessed as tumor growth inhibition at 10 mg/kg, iv administered QD for 4 days per week followed by 3 days off per week for 3 weeks; type: functional, organism-based; design: dose 10 mg/kg; procedure, shortened: as §3
# [25] = Volume of distribution in Nu/Nu rat at 10 mg/kg, iv administered using TPPW as vehicle; type: ADME, organism-based; design: dose 10 mg/kg, route intravenous; settings: in vivo; procedure, shortened: as §2
# [26] = target: T2, Aurora kinase A; assay: Inhibition of Aurora kinase A autophosphorylation in human HEK293 cells after 2 hrs by phosphor antibody readout assay; type: cell-based
# [27] = Half life in Nu/Nu rat at 3 mg/kg, iv administered using TPPW as vehicle; type: ADME, organism-based; design: dose 3 mg/kg, route intravenous; settings: in vivo; procedure, shortened: as §2
# [28] = target: T1, Aurora kinase B; assay: Inhibition of Aurora kinase B in human HCT116 cells assessed as induction of 8N polyploidy; type: cell-based; settings: HCT-116
# [29] = Volume of distribution in Sprague-Dawley rat at 1 mg/kg, iv administered using PEG400/water as vehicle; type: ADME, organism-based; design: dose 1 mg/kg, route intravenous; settings: in vivo; procedure, shortened: as §1
# [30] = tested on: Rattus norvegicus; assay: Toxicity in athymic nude rat bearing human HCT116 cells assessed body weight loss at 40 mg/kg, iv administered every other day from day 10 post tumor-injection for 3 weeks; type: organism-based, HCT-116; design: dose 40 mg/kg, route intravenous; settings: in vivo, 504 h; procedure, shortened: as §3
# [31] = Protein binding in plasma; type: ADME, cell-free; settings: read-out: PPB
# [32] = tested on: HCT-116; assay: Antitumor activity against human HCT116 cells xenografted in athymic nude rat assessed as tumor growth inhibition at 20 mg/kg, iv administered every other day from day 10 post tumor-injection for 3 weeks relative to vehicle treated control; type: functional; settings: read-out: TGI; procedure, shortened: as §3
# T1 sequence (Q96GD4 whole entry): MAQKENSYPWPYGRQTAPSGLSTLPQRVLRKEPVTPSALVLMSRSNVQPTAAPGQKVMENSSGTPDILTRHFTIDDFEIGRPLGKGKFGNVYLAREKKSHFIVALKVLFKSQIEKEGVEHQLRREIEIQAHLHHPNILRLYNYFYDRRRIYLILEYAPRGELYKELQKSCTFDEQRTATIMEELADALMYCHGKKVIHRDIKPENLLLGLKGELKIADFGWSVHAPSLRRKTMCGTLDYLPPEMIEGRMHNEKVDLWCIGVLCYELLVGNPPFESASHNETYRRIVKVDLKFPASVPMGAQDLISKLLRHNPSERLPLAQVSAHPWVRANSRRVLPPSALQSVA
smiles,measurement,setting,value
COCCO[C@@H]1CCN(CC(=O)Nc2ccc(Sc3nc(Nc4cc(C)[nH]n4)c4cccn4n3)cc2)C1,IC50,[1],6.2 nM
same,Kd,[2],11.5 nM
same,IC50,[3],3.1 nM
same,Kd,[4],3.1 nM
same,clearance,[5],62 mL/min/kg
Cc1cc(Nc2nc(Sc3ccc(NC(=O)CN4CC[C@@H](C(=O)NC(C)(C)C)C4)cc3)nn3cccc23)n[nH]1,IC50,[1],6.2 nM
same,Kd,[2],5.6 nM
same,IC50,[3],1 nM
same,Kd,[4],3.1 nM
same,clearance,[5],48 mL/min/kg
Cc1cc(Nc2nc(Sc3ccc(NC(=O)CN4CC[C@@H](C(=O)NCC(F)(F)F)C4)cc3)nn3cccc23)n[nH]1,IC50,[1],7 nM
same,Kd,[2],2.5 nM
same,IC50,[3],0.9 nM
same,Kd,[4],2.2 nM
same,clearance,[5],35 mL/min/kg
Cc1cc(Nc2nc(Sc3ccc(NC(=O)CN4CC[C@@H](C(=O)N5CCC(O)CC5)C4)cc3)nn3cccc23)n[nH]1,IC50,[1],293 nM
same,Kd,[2],4 nM
same,IC50,[3],105 nM
same,Kd,[4],3.7 nM
Cc1cc(Nc2nc(Sc3ccc(NC(=O)CN4CC[C@@H](C(=O)Nc5ccc(F)cc5)C4)cc3)nn3cccc23)n[nH]1,IC50,[1],42.2 nM
same,Kd,[2],19.5 nM
same,IC50,[3],3.8 nM
same,Kd,[4],6.9 nM
Cc1cc(Nc2nc(Sc3ccc(NC(=O)CN4CC[C@@H](C(=O)NC5CCCC5)C4)cc3)nn3cccc23)n[nH]1,AUC(0-inf),[6],14.6 µM·h
same,IC50,[1],3 nM
same,AUC(0-inf),[7],1.8 µM·h
same,Vd,[8],1 L/kg
same,half-life,[9],3.8 h
same,clearance,[10],27.9 mL/min/kg
same,Kd,[2],9.3 nM
same,half-life,[11],9.4 h
same,half-life,[12],3.4 h
same,inhibition in vivo at 10 mg/kg,[13],77%
same,Activity,[14],Non-toxic
same,IC50,[3],2.3 nM
same,AUC(0-inf),[15],62.5 µM·h
same,clearance,[16],20.7 mL/min/kg
same,Kd,[17],< 10 nM
same,Activity,[18],Active
same,Kd,[4],1.9 nM
same,clearance,[19],14.7 mL/min/kg
same,Activity,[20],Non-toxic
same,AUC(0-inf),[21],3.2 µM·h
same,Vd,[22],0.84 L/kg
same,clearance,[5],16.9 mL/min/kg
same,TGI,[23],Active
same,TGI,[24],Active
same,Vd,[25],1.1 L/kg
same,IC50,[26],2 nM
same,half-life,[27],1.5 h
same,inhibition,[28],Dose-dependent effect
same,Vd,[29],3.49 L/kg
same,Activity,[30],> 10%
same,fraction unbound,[31],0.01
same,inhibition in vivo at 20 mg/kg,[32],82%
Cc1cc(Nc2nc(Sc3ccc(NC(=O)CN4CC[C@@H](O)C4)cc3)nn3cccc23)n[nH]1,IC50,[1],103 nM
same,Kd,[2],10.5 nM
same,IC50,[3],74 nM
same,Kd,[4],6.6 nM

# Reference: ChEMBL document CHEMBL2163334, “Discovery of highly potent and selective pan-Aurora kinase inhibitors with enhanced in vivo antitumor therapeutic index” (J Med Chem, 2012)
